These results are taken from ChEMBL document CHEMBL1125518, “Sulfonylureas: a new class of cancer chemotherapeutic agents” (1992).

Common to all, as to format: functional
In assay [1] the test system is 6C3HED. Description: Inhibition of tumor growth of 6C3HED lymphosarcoma tumor cell line in mice at a dose of 300 mg/kg given orally (daily x 8). The following applies: Mus musculus, route oral. In a few lines: (§1)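 C3H mice received subcutaneous 1-2 mm 6C3HED lymphosarcoma fragments, which grew for 1 day before treatment. The agent was suspended in 2.5% emulphor and given by oral gavage once daily on days 2-9. On day 10, intact tumors were measured by calipers to estimate tumor weight. Percent inhibition was taken from treated versus untreated control tumor weights, mostly with 10 mice per group.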

In assay [2] the test system is 6C3HED. The assay can be described thus: Inhibition of tumor growth of 6C3HED lymphosarcoma tumor cell line in mice at a dose of 150 mg/kg given orally(daily x 8). As to conditions: Mus musculus, po. An outline of the steps:
as §1

The next assay deals with CX-1. Description: Inhibition of tumor growth of CX-1 cell line at 600 mg/kg. As to conditions: Homo sapiens.
Another assay concerns Mus musculus. Description: Lethal dose against C3H mouse with subcutaneously implanted 6C3HED lymphosarcoma. The following applies: sc. An outline of the steps:
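C3H mice bearing subcutaneously implanted 6C3HED lymphosarcoma fragments (1-2 mm), grown 1 day before treatment. Compound suspended in 2.5% emulphor and given po by gavage daily × 8 (days 2-9). Deaths from drug toxicity were recorded to give the lethal dose.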

For assay [3], the system named is 6C3HED. Description: Inhibition of tumor growth of 6C3HED lymphosarcoma tumor cell line in mice at a dose of 200 mg/kg given orally(daily x 8). As to conditions: Mus musculus, po. In a few lines:
as §1

SMILES strings stand for the structures.

The inhibition in vivo is the change of the read-out against control, counted positive when it falls. High values mean a strong effect, low ones a weak effect. In the assay on 6C3HED [1], `CC(C)c1ccc(S(=O)(=O)NC(=O)Nc2ccc(Cl)cc2)s1` yielded an inhibition in vivo at 300 mg/kg of 63%. Also, in the assay with 6C3HED [2], the inhibition in vivo at 150 mg/kg came to 42%.

Broadly, the LD50 is the dose at which mortality reaches 50%. Higher therefore signals lower toxicity. `COc1ccc(S(=O)(=O)NC(=O)Nc2ccc(Cl)cc2)s1` gave an inhibition in vivo at 300 mg/kg in the assay with 6C3HED [1] of 100%. The inhibition in vivo at 150 mg/kg in the assay with 6C3HED [2] worked out at 93%. For the same molecule, the inhibition in vivo at 600 mg/kg with CX-1 is 62%. For the same molecule, in the assay with Mus musculus, the LD50 turned out to be 450 mg/kg.

In the case of `O=C(Nc1ccc(Cl)cc1)NS(=O)(=O)c1scc2c1CCCC2`, the inhibition in vivo at 300 mg/kg in the assay on 6C3HED [1] came to 15%. Further, the inhibition in vivo at 150 mg/kg in the assay on 6C3HED [2] came out at 0%.

In the assay on 6C3HED [1], `CCc1ccc(S(=O)(=O)NC(=O)Nc2ccc(Cl)cc2)[nH]1` had an inhibition in vivo at 300 mg/kg of 56%.

For the molecule `CSc1ccc(S(=O)(=O)NC(=O)Nc2ccc(Cl)cc2)s1`, in the assay on 6C3HED [1], the inhibition in vivo at 300 mg/kg came to 62%. The same molecule had an inhibition in vivo at 150 mg/kg with 6C3HED [2] of 29%.

Take `CCc1ccc(S(=O)(=O)NC(=O)Nc2ccc(Cl)cc2)o1`: at 300 mg/kg the inhibition in vivo in the assay on 6C3HED [1] was 80%. In the assay with 6C3HED [2], the inhibition in vivo at 150 mg/kg is 57%.

In turn, `CC(C)(C)c1ccc(S(=O)(=O)NC(=O)Nc2ccc(Cl)cc2)s1` came in with an inhibition in vivo at 300 mg/kg in the assay with 6C3HED [1] of 10%. Further, the inhibition in vivo at 150 mg/kg with 6C3HED [2] turned out to be 7%.

The molecule `CCOc1ccc(S(=O)(=O)NC(=O)Nc2ccc(Cl)cc2)s1` came in with an inhibition in vivo at 300 mg/kg in the assay on 6C3HED [1] of 96%. The molecule further showed an inhibition in vivo at 150 mg/kg with 6C3HED [2] of 69%.

Turning to `COc1csc(S(=O)(=O)NC(=O)Nc2ccc(Cl)cc2)c1`, in the assay on 6C3HED [1], the inhibition in vivo at 300 mg/kg came to 69%. In the assay with 6C3HED [2], this molecule came in with an inhibition in vivo at 150 mg/kg of 36%.

For `CCc1csc(S(=O)(=O)NC(=O)Nc2ccc(Cl)cc2)c1`, in the assay with 6C3HED [1], the inhibition in vivo at 300 mg/kg came to 93%. The inhibition in vivo at 150 mg/kg in the assay on 6C3HED [2] turned out to be 55%.

In the assay on 6C3HED [3], `O=C(Nc1ccc(Cl)c(Cl)c1)NS(=O)(=O)c1cc2c(s1)CCCC2` came in with an inhibition in vivo at 200 mg/kg of 44%.

The molecule `CCc1ccsc1S(=O)(=O)NC(=O)Nc1ccc(Cl)cc1` yielded an inhibition in vivo at 300 mg/kg with 6C3HED [1] of 25%. The inhibition in vivo at 150 mg/kg with 6C3HED [2] was 21%.

`O=C(Nc1ccc(Cl)cc1)NS(=O)(=O)c1scc2c1CCC2`: in the assay with 6C3HED [1], the inhibition in vivo at 300 mg/kg came to 51%. The molecule also yielded an inhibition in vivo at 150 mg/kg in the assay on 6C3HED [2] of 36%.

`Cc1cc(S(=O)(=O)NC(=O)Nc2ccc(Cl)cc2)sc1C` displayed an inhibition in vivo at 300 mg/kg in the assay with 6C3HED [1] of 73%. In the assay on 6C3HED [2], this molecule gave an inhibition in vivo at 150 mg/kg of 42%.

For the molecule `CCc1sc(S(=O)(=O)NC(=O)Nc2ccc(Cl)cc2)cc1C`, in the assay on 6C3HED [1], 300 mg/kg produced 58% inhibition in vivo. Further, testing at 150 mg/kg in the assay on 6C3HED [2] gave an inhibition in vivo of 26%.

`CCCc1ccc(S(=O)(=O)NC(=O)Nc2ccc(Cl)cc2)s1` had an inhibition in vivo at 300 mg/kg in the assay with 6C3HED [1] of 39%. For the same molecule, in the assay with 6C3HED [2], testing at 150 mg/kg gave an inhibition in vivo of 38%.

In the case of `CCc1ccc(S(=O)(=O)NC(=O)Nc2ccc(Cl)cc2)s1`, the inhibition in vivo at 300 mg/kg in the assay on 6C3HED [1] is 89%. In the assay with 6C3HED [2], testing at 150 mg/kg gave an inhibition in vivo of 57%.

Regarding `Cc1ccc(S(=O)(=O)NC(=O)Nc2ccc(Cl)c(Cl)c2)s1`, 300 mg/kg produced 61% inhibition in vivo in the assay on 6C3HED [1]. Also, the inhibition in vivo at 150 mg/kg with 6C3HED [2] worked out at 24%.

Molecule `O=C(Nc1ccc(Cl)cc1)NS(=O)(=O)c1cc(Br)c(Br)s1` came in with an inhibition in vivo at 300 mg/kg in the assay with 6C3HED [1] of 52%. For the same molecule, at 150 mg/kg the inhibition in vivo with 6C3HED [2] was 25%.

On to `O=C(Nc1ccc(Cl)cc1)NS(=O)(=O)c1cc2c(s1)CCC2`, for which the inhibition in vivo at 300 mg/kg in the assay with 6C3HED [1] came out at 16%. Besides, 150 mg/kg produced 16% inhibition in vivo in the assay with 6C3HED [2].

`O=C(Nc1ccc(Cl)cc1)NS(=O)(=O)c1ccc(Cl)s1` yielded an inhibition in vivo at 300 mg/kg in the assay on 6C3HED [1] of 89%. The molecule also registered an inhibition in vivo at 150 mg/kg in the assay on 6C3HED [2] of 58%.

With `O=C(Nc1ccc(Cl)cc1)NS(=O)(=O)c1cccs1`, at 300 mg/kg the inhibition in vivo with 6C3HED [1] was 66%. In addition, in the assay with 6C3HED [2], the inhibition in vivo at 150 mg/kg was determined as 16%.

Consider `CCCOc1ccc(S(=O)(=O)NC(=O)Nc2ccc(Cl)cc2)s1`, for which the inhibition in vivo at 300 mg/kg with 6C3HED [1] amounted to 63%. In the assay with 6C3HED [2], this molecule showed an inhibition in vivo at 150 mg/kg of 44%.

In the assay with 6C3HED [1], `Cc1ccsc1S(=O)(=O)NC(=O)Nc1ccc(Cl)cc1` came in with an inhibition in vivo at 300 mg/kg of 62%. Besides, the inhibition in vivo at 150 mg/kg in the assay with 6C3HED [2] came to 17%.
